Reference: ChEMBL document CHEMBL1151431, “Role of lon, an ATP-dependent protease homolog, in resistance of Pseudomonas aeruginosa to ciprofloxacin” (2007)
Values after ≈ are worked out from the molar mass of the structure shown. Active and inactive are the calls of the source. The calls are words filed in the database; no cut-off is given here.

Key:
Pseudomonas aeruginosa [1] = test: Antibacterial activity against 6_G1 allele containing Pseudomonas aeruginosa PAO1 H1121 mutant strain with PA4961::lux mutation after 24 hrs by broth microdilution technique; format: functional
How it was run: (§1)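 Broth microdilution MIC with P. aeruginosa PAO1 H103 (wild type), Tn5-lux insertion mutants or complemented strain. Overnight LB cultures grown at 37°C with agitation, diluted 1:1,000 in LB. Antimicrobials made fresh daily. Growth scored after 24 h at 37°C. Four independent repeats; mode reported.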

Pseudomonas aeruginosa [2] = test: Antibacterial activity against 53_F11 allele containing Pseudomonas aeruginosa PAO1 H1124 mutant strain with PA5279::lux mutation after 24 hrs by broth microdilution technique; format: functional; how it was run: as §1
Pseudomonas aeruginosa [3] = test: Antibacterial activity against 24_A2 allele containing Pseudomonas aeruginosa PAO1 H1106 mutant strain with lon::lux mutation after 24 hrs by broth microdilution technique; format: functional; how it was run: as §1
Pseudomonas aeruginosa [4] = test: Antibacterial activity against Pseudomonas aeruginosa PAO1 H1105/lon+c mutant strain with lon::lux/lon+ mutation after 24 hrs by broth microdilution technique; format: functional; how it was run: as §1
Pseudomonas aeruginosa [5] = test: Antibacterial activity against 69_C12 allele containing Pseudomonas aeruginosa PAO1 H1109 mutant strain with recA::lux mutation after 24 hrs by broth microdilution technique; format: functional; how it was run: as §1
Pseudomonas aeruginosa [6] = test: Antibacterial activity against 70_H3 allele containing Pseudomonas aeruginosa PAO1 H1129 mutant strain with rnt::lux mutation after 24 hrs by broth microdilution technique; format: functional; how it was run: as §1
Pseudomonas aeruginosa [7] = test: Antibacterial activity against 75_F11 allele containing Pseudomonas aeruginosa PAO1 H1136 mutant strain with PA5455::lux mutation after 24 hrs by broth microdilution technique; format: functional; how it was run: as §1
Pseudomonas aeruginosa [8] = test: Antibacterial activity against wild type Pseudomonas aeruginosa PAO1 H103 after 24 hrs by broth microdilution technique; format: functional; how it was run: as §1
Pseudomonas aeruginosa [9] = test: Antibacterial activity against 74_D9 allele containing Pseudomonas aeruginosa PAO1 H1105 mutant strain with lon::lux mutation assessed as fold decrease in MIC after 24 hrs by broth microdilution technique relative to wild type; format: functional; how it was run: as §1
Pseudomonas aeruginosa [10] = test: Antibacterial activity against 16_G12 allele containing Pseudomonas aeruginosa PAO1 H1125 mutant strain with recG::lux mutation after 24 hrs by broth microdilution technique; format: functional; how it was run: as §1
Pseudomonas aeruginosa [11] = test: Antibacterial activity against Pseudomonas aeruginosa PAO1 H1105/lon+ mutant strain with lon::lux mutation assessed as fold decrease in MIC after 24 hrs by broth microdilution technique relative to wild type; format: functional; how it was run: as §1
Pseudomonas aeruginosa [12] = test: Antibacterial activity against 24_A2 allele containing Pseudomonas aeruginosa PAO1 H1106 mutant strain with lon::lux mutation assessed as fold decrease in MIC after 24 hrs by broth microdilution technique relative to wild type; format: functional; how it was run: as §1
Pseudomonas aeruginosa [13] = test: Antibacterial activity against 31_C9 allele containing Pseudomonas aeruginosa PAO1 H1104 mutant strain with lon::lux mutation after 24 hrs by broth microdilution technique; format: functional; how it was run: as §1
Pseudomonas aeruginosa [14] = test: Antibacterial activity against 31_C9 allele containing Pseudomonas aeruginosa PAO1 H1104 mutant strain with lon::lux mutation assessed as fold decrease in MIC after 24 hrs by broth microdilution technique relative to wild type; format: functional; how it was run: as §1
Pseudomonas aeruginosa [15] = test: Antibacterial activity against 74_D9 allele containing Pseudomonas aeruginosa PAO1 H1105 mutant strain with lon::lux mutation after 24 hrs by broth microdilution technique; format: functional; how it was run: as §1
Pseudomonas aeruginosa [16] = test: Antibacterial activity against 63_H5 allele containing Pseudomonas aeruginosa PAO1 H1133 mutant strain with nfxB::lux mutation after 24 hrs by broth microdilution technique; format: functional; how it was run: as §1
Pseudomonas aeruginosa [17] = test: Increase in lon gene expression in Pseudomonas aeruginosa PAO1 H1105 mutant strain with lon::lux mutation assessed as incese in lon::lux fusion at 0.3 times MIC by luminescence assay relative to control; format: functional, organism-based
Pseudomonas aeruginosa [18] = test: Effect on morphological change in Pseudomonas aeruginosa PAO1 H1105/lon+ assessed as elongation in cell length at 0.03 ug/ml by Grams staining-based light microscopy
Pseudomonas aeruginosa [19] = test: Effect on morphological change in Pseudomonas aeruginosa PAO1 H1105 assessed as elongation in cell length at 0.03 ug/ml by Grams staining-based light microscopy; format: functional, organism-based
Pseudomonas aeruginosa [20] = test: Effect on morphological change in Pseudomonas aeruginosa PAO1 H1105/lon+ assessed as restoration of cell division at 0.03 ug/ml by Grams staining-based light microscopy
Pseudomonas aeruginosa [21] = test: Drug resistance in Pseudomonas aeruginosa PAO1 H1105 assessed as survivality at 0.0075 ug/ml after overnight incubation by adaptive resistance assay; format: functional, organism-based
Pseudomonas aeruginosa [22] = test: Antimicrobial activity in 0.01 ug/ml pretreated Pseudomonas aeruginosa PAO1 H103 at 2 times MIC after overnight incubation by adaptive resistance assay; format: functional, organism-based
How it was run: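 Modified time-kill with PAO1 H103 grown to mid-log (OD600 0.5–0.6) in LB at 37°C with or without ciprofloxacin 0.01 or 0.03 µg/ml. Cells were pelleted, washed in prewarmed PBS pH 7.4, resuspended in prewarmed LB with ciprofloxacin 0.2 µg/ml (2× MIC) and shaken at 37°C. Samples taken every 15–20 min for 2 h and plated on LB agar for overnight CFU counts at 37°C. Four independent experiments.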

| Compound | MIC (Pseudomonas aeruginosa [1]; PAO1 H1121, 24 h) [µg/mL] | MIC (Pseudomonas aeruginosa [2]; PAO1 H1124, 24 h) [µg/mL] | MIC (Pseudomonas aeruginosa [3]; PAO1 H1106, 24 h) [µg/mL] | MIC (Pseudomonas aeruginosa [4]) [µg/mL] | MIC (Pseudomonas aeruginosa [5]; PAO1 H1109, 24 h) [µg/mL] | MIC (Pseudomonas aeruginosa [6]; PAO1 H1129, 24 h) [µg/mL] | MIC (Pseudomonas aeruginosa [7]; PAO1 H1136, 24 h) [µg/mL] | MIC (Pseudomonas aeruginosa [8]; PAO1 H103, 24 h) [µg/mL] | fold change (FC) (Pseudomonas aeruginosa [9]) | MIC (Pseudomonas aeruginosa [10]; PAO1 H1125, 24 h) [µg/mL] | fold change (FC) (Pseudomonas aeruginosa [11]) | fold change (FC) (Pseudomonas aeruginosa [12]) | MIC (Pseudomonas aeruginosa [13]; PAO1 H1104, 24 h) [µg/mL] | fold change (FC) (Pseudomonas aeruginosa [14]) | MIC (Pseudomonas aeruginosa [15]; PAO1 H1105, 24 h) [µg/mL] | MIC (Pseudomonas aeruginosa [16]; PAO1 H1133, 24 h) [µg/mL] | other results |
| --- | --- | --- | --- | --- | --- | --- | --- | --- | --- | --- | --- | --- | --- | --- | --- | --- | --- |
| CCn1cc(C(=O)O)c(=O)c2ccc(C)nc21 [NALIDIXIC ACID] | 128 (≈ 551 µM) | 128 (≈ 551 µM) | 128 (≈ 551 µM) | 256 (≈ 1100 µM) | 256 (≈ 1100 µM) | 512 (≈ 2200 µM) | 512 (≈ 2200 µM) | 256 (≈ 1100 µM) | 2 | 128 | 1 | 2 | 128 (≈ 551 µM) | 2 | 128 (≈ 551 µM) | 512 (≈ 2200 µM) | – |
| CCn1cc(C(=O)O)c(=O)c2cc(F)c(N3CCNCC3)cc21 [NORFLOXACIN] | 0.075 (≈ 0.235 µM) | 0.15 (≈ 0.47 µM) | 0.15 (≈ 0.47 µM) | 0.3 (≈ 0.939 µM) | 0.075 (≈ 0.235 µM) | > 0.6 | > 0.6 | 0.3 (≈ 0.939 µM) | 4 | 0.15 | 1 | 2 | 0.15 (≈ 0.47 µM) | 2 | 0.075 (≈ 0.235 µM) | > 0.6 | – |
| GENTAMICIN | – | – | – | – | – | – | – | – | – | – | – | – | – | – | – | – | MIC (Pseudomonas aeruginosa [1]): 2 µg/mL; MIC (Pseudomonas aeruginosa [2]): 2 µg/mL; MIC (Pseudomonas aeruginosa [3]): 2 µg/mL; MIC (Pseudomonas aeruginosa [5]): 2 µg/mL; MIC (Pseudomonas aeruginosa [6]): 2 µg/mL; MIC (Pseudomonas aeruginosa [7]): 2 µg/mL; MIC (Pseudomonas aeruginosa [8]): 2 µg/mL; MIC (Pseudomonas aeruginosa [10]): 2 µM; MIC (Pseudomonas aeruginosa [13]): 2 µg/mL; MIC (Pseudomonas aeruginosa [15]): 2 µg/mL; MIC (Pseudomonas aeruginosa [16]): 2 µg/mL |
| C[C@@H](O)[C@H]1C(=O)N2C(C(=O)O)=C(SCCNC=N)C[C@H]12 [IMIPENEM ANHYDROUS] | 1 (≈ 3.34 µM) | 1 (≈ 3.34 µM) | 1 (≈ 3.34 µM) | 1 (≈ 3.34 µM) | 1 (≈ 3.34 µM) | 1 (≈ 3.34 µM) | 1 (≈ 3.34 µM) | 1 (≈ 3.34 µM) | – | 1 | – | – | 1 (≈ 3.34 µM) | – | 1 (≈ 3.34 µM) | 1 (≈ 3.34 µM) | – |
| O=C(O)c1cn(C2CC2)c2cc(N3CCNCC3)c(F)cc2c1=O [CIPROFLOXACIN] | 0.05 (≈ 0.151 µM) | 0.05 (≈ 0.151 µM) | 0.025 (≈ 0.0754 µM) | 0.1 (≈ 0.302 µM) | 0.05 (≈ 0.151 µM) | 0.4 (≈ 1.21 µM) | 0.4 (≈ 1.21 µM) | 0.1 (≈ 0.302 µM) | 4 | 0.025 | 1 | 4 | 0.025 (≈ 0.0754 µM) | 4 | 0.025 (≈ 0.0754 µM) | 0.8 (≈ 2.41 µM) | Activity (Pseudomonas aeruginosa [17]): Active; Activity (Pseudomonas aeruginosa [18]): inactive; Activity (Pseudomonas aeruginosa [19]): inactive; Activity (Pseudomonas aeruginosa [20]): Active; Activity (Pseudomonas aeruginosa [21]): inactive; Activity (Pseudomonas aeruginosa [22]): inactive |
